pIC50: −log10 of the molar value. Where “and” joins values, the source holds several entries; their conditions need not be identical. Equal values may be shown once.
Assays:
[1] = Inhibitory concentration against CDK1/Cyclin B complex from Marthasterias glacialis M-phase oocytes; assay type: cell-based; conditions: oocyte
[2] = test system: HT-29; assay: Cytotoxic effect against human colon carcinoma cell line (HT-29); assay type: functional, cell-based
Outline: (§1)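 MTT assay on cells in log-phase growth, seeded at 2.5 × 10³ cells/well and kept at 37 °C in 5% CO₂. Compounds were added 24 h after seeding as serial PBS dilutions of a […] DMSO stock. After 72 h exposure, MTT was added for 4 h, then DMSO; absorbance read at 570 nm. At least three experiments; IC50 taken from the mean % absorbance versus concentration.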

[3] = test system: HeLa; assay: Cytotoxic effect against human cervical carcinoma cell line (HeLa); assay type: functional, cell-based; outline: as §1
[4] = test system: PC-3; assay: Cytotoxic effect against human prostate carcinoma cell line (PC-3); assay type: functional, cell-based; outline: as §1

| pIC50 [1] | Structure (SMILES) | pIC50 [2] | pIC50 [3] | pIC50 [4] |
| --- | --- | --- | --- | --- |
| < 4.30 | CC(C)(C)c1ccc(-c2[nH]nc3nnc(N)c-3c2-c2ccc(C(C)(C)C)cc2)cc1 | 5.07 | 5.06 |  |
| < 4.30 | Nc1[nH]nc2nnc(-c3ccc(C(F)(F)F)cc3)c(-c3ccc(C(F)(F)F)cc3)c12 | < 4.00 | < 4.00 |  |
| 4.82 | COc1ccc(-c2[nH]nc3nnc(N)c-3c2-c2ccc(OC)cc2)cc1 | < 4.00 | < 4.00 | < 4.00 |
| < 4.30 | Nc1[nH]nc2nnc(-c3ccccn3)c(-c3ccccn3)c12 | 4.14 | < 4.00 |  |
| < 4.30 | Oc1[nH]nc2nnc(-c3ccccc3)c(-c3ccccc3)c12 | < 4.00 | < 4.00 | < 4.00 |
| < 4.30 | Nc1ccc(-c2[nH]nc3nnc(N)c-3c2-c2ccc(N)cc2)cc1 | 4.98 | < 4.00 |  |
| < 4.30 | Cc1n[nH]c2nnc(N)c-2c1-c1ccccc1 | < 4.00 | 4.05 | 4.14 |
| < 4.30 | Cc1n[nH]c2nnc(N)c-2c1C | < 4.00 | < 4.00 |  |
| < 4.30 | Nc1[nH]nc2nnc(-c3ccc(-c4ccccc4)cc3)c(-c3ccc(-c4ccccc4)cc3)c12 | < 4.00 | < 4.00 |  |
| < 4.30 | Nc1nn(CCOCCO)c2nnc(-c3ccccc3)c(-c3ccccc3)c12 | < 4.00 | < 4.00 | < 4.00 |
| 5.05 | O=C(Nc1ccccc1)Nc1[nH]nc2nnc(-c3ccccc3)c(-c3ccccc3)c12 | < 4.00 | 5.53 | < 4.00 |
| < 4.30 | CC(=O)Nc1nn(C(C)=O)c2nnc(-c3ccccc3)c(-c3ccccc3)c12 | < 4.00 | < 4.00 | < 4.00 |
| < 4.30 | Nc1[nH]nc2nnc(-c3ccc([N+](=O)[O-])cc3)c(-c3ccc([N+](=O)[O-])cc3)c12 | < 4.00 | < 4.00 |  |
| 5.52 and 5.21 | Nc1n[nH]c2nnc(-c3ccccc3)c(-c3ccccc3)c12 | < 4.00 | < 4.00 | < 4.00 |
| < 4.30 | Nc1nn(COCCO)c2nnc(-c3ccccc3)c(-c3ccccc3)c12 | < 4.00 | < 4.00 | < 4.00 |
| < 4.30 | CC(=O)Nc1[nH]nc2nnc(-c3ccccc3)c(-c3ccccc3)c12 | < 4.00 | < 4.00 | < 4.00 |
| < 4.00 | CC/N=C(\S)Nc1[nH]nc2nnc(-c3ccco3)cc12 |  |  |  |
| < 4.30 | Nc1n[nH]c2nnc(-c3ccccc3)cc12 | 4.09 | < 4.00 |  |
| < 4.30 | Nc1nn(Cc2ccccc2)c2nnc(-c3ccccc3)c(-c3ccccc3)c12 | < 4.00 | < 4.00 | < 4.00 |
| < 4.30 | CC(=O)n1nc(N)c2c(-c3ccccc3)c(-c3ccccc3)nnc21 | < 4.00 | < 4.00 | < 4.00 |

| Structure (SMILES) | pIC50 [1] | pIC50 [2] | pIC50 [3] | pIC50 [4] |
| --- | --- | --- | --- | --- |
| Nc1[nH]nc2nnc(-c3ccco3)c(-c3ccco3)c12 | 5.82 | < 4.00 | < 4.00 |  |
| NNc1[nH]nc2nnc(-c3ccccc3)c(-c3ccccc3)c12 | 5.07 |  |  |  |
| CCNC(=O)Nc1[nH]nc2nnc(-c3ccco3)cc12 | 5.06 |  |  |  |
| Nc1[nH]nc2nnc(-c3ccco3)cc12 | 5.28 | < 4.00 | < 4.00 | < 4.00 |
| CCNC(=O)Nc1[nH]nc2nnc(-c3ccccc3)c(-c3ccccc3)c12 | 5.12 | < 4.00 | 4.22 | < 4.00 |

— ChEMBL document CHEMBL1140371, “Pyrazolo[3,4-c]pyridazines as novel and selective inhibitors of cyclin-dependent kinases” (J Med Chem, 2005)
